Measurements from ChEMBL document CHEMBL4699542, “Design and synthesis of novel methoxypyridine-derived gamma-secretase modulators” (Bioorg Med Chem, 2020).

Key:
Gamma-secretase [1] = assay: Modulation of gamma secretase in human SH-SY5Y cells overexpressing wild type APP751 assessed as effect on amyloid beta38 level by meso scale discovery; type: cell-based
[2] = Metabolic stability in mouse liver microsomes assessed as parent compound remaining at 1 uM incubated for 30 mins; type: ADME, Microsome; conditions: 0.5 h
Outline: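 Test compound at 1 μM incubated 30 min with human, rat or mouse liver microsomes (1 mg/mL); parent remaining expressed as %.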

[3] = Ratio of drug concentration in CD-1 mouse brain to plasma at 0.4 mg/kg, iv measured after 1 hr; type: ADME, organism-based
[4] = biological target: Voltage-gated inwardly rectifying potassium channel KCNH2 (Homo sapiens, UniProt Q12809); assay: Inhibition of human ERG expressed in HEK293 cells by patch clamp assay; type: cell-based
Gamma-secretase [5] = assay: Modulation of gamma secretase in human SH-SY5Y cells overexpressing wild type APP751 assessed as effect on amyloid beta40 level by meso scale discovery; type: cell-based
Cytochrome P450 3A4 = Cytochrome P450 3A4 (Homo sapiens, UniProt P08684); assay: Inhibition of recombinant CYP3A4 (unknown origin) by fluorescence-based assay; type: ADME
[6] = Efflux ratio of apparent permeability from basolateral to apical membrane over apical to basolateral membrane in MDCK-MDR1 cells; type: ADME, cell-based, Canis lupus familiaris; conditions: dog
Outline: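 Calculated as B-A/A-B apparent permeability ratio across MDR1-MDCK cell monolayers; A-B permeability expressed as ×10⁻⁶ cm/s.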

[7] = (§1) In vivo modulation of gamma secretase in transgenic J20 mouse overexpressing human APP assessed as reduction in plasma amyloid beta42 level at 25 mg/kg, po administered via gavage for 3 consecutive days and measured after 4 hrs post last dose on day 3 by meso scale discovery relative to control; type: functional; set-up: scale not given: the % may be the effect or the level left; conditions: time 3 day
Outline: (§2)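 Female J20 mice, 5–6 months old (n=5/dose), dosed orally at 25, 50 or 100 mg/kg or with vehicle (5% NMP/95% PEG300) for 3 consecutive days. Plasma was taken 4 h after the final dose. Aβ38/40/42 measured by Meso Scale multiplex immunoassay, with % reduction relative to vehicle. Mean ± SEM, ANOVA.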

Gamma-secretase [8] = assay: Modulation of gamma secretase in human SH-SY5Y cells overexpressing wild type APP751 assessed as effect on amyloid beta42 level by meso scale discovery; type: cell-based
[9] = as §1, with “secretase” for “secretase in”, “Tg2576” for “J20”, “APP harboring K595N/M596L Swedish double mutant” for “APP”, “beta40” for “beta42”, “50” for “25”, “14” for “3”; type: functional; set-up: scale not given: the % may be the effect or the level left; conditions: time 14 day
Outline: (§3)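 Female Tg2576 mice, 5–6 months old (n=12/dose), gavaged daily for 14 days with 50 mg/kg or vehicle (5% NMP/95% PEG300). Plasma and brain taken 4 h after the last dose. Aβ38/40/42 quantified by Meso Scale multiplex assay, with % reduction versus vehicle. Mean ± SEM, ANOVA.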

[10] = Drug level in plasma of transgenic Tg2576 mouse overexpressing human APP harboring K595N/M596L Swedish double mutant at 50 mg/kg, po administered via gavage for 14 consecutive days and measured after 4 hrs post last dose on day 14 by HPLC-MS/MS analysis; type: ADME, organism-based; conditions: time 14 day
Outline: (§4)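 Female Tg2576 mice, 5–6 months old, gavaged with 50 mg/kg daily for 14 days (vehicle 5% NMP/95% PEG300), n=12/dose. Plasma and brain collected 4 h after the last dose and analysed by LC-MS/MS. LLOQ was 1 ng/mL in plasma and 5 ng/g in brain.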

[11] = AUClast in CD-1 mouse at 1 mg/kg, iv administered as single dose measured up to 24 hrs; type: ADME, organism-based; set-up: route intravenous, dose 1 mg/kg, time <=24; conditions: in vivo
Outline: (§5)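 Male CD-1 mice, 6–8 weeks old, single dose by tail vein (1 mg/kg, 3% NMP/45% PEG300/12% ethanol/40% water) or oral gavage (5 mg/kg, 5% NMP/95% PEG300). Retro-orbital plasma sampled 0.083 (iv only) to 24 h, n=3/timepoint, and analysed by HPLC/MS/MS. Non-compartmental analysis. Half-life taken from the terminal phase using ≥3 non-zero points after Tmax.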

[12] = as §1, with “secretase” for “secretase in”, “Tg2576” for “J20”, “APP harboring K595N/M596L Swedish double mutant” for “APP”, “beta38” for “beta42”, “50” for “25”, “14” for “3”; type: functional; set-up: scale not given: the % may be the effect or the level left; conditions: time 14 day; outline: as §3
[13] = as §1, with “secretase” for “secretase in”, “Tg2576” for “J20”, “APP harboring K595N/M596L Swedish double mutant” for “APP”, “brain” for “plasma”, “50” for “25”, “14” for “3”; type: functional; set-up: scale not given: the % may be the effect or the level left; conditions: time 14 day
Outline: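 Female Tg2576 mice, 5–6 months old (n=12/dose), dosed daily by oral gavage for 14 days with vehicle (5% NMP/95% PEG300) or 50 mg/kg test article. Killed 4 h post final dose; brain and plasma Aβ38/40/42 measured by Meso Scale multiplex (SECTOR Imager 6000). Percent reduction versus vehicle; mean ± SEM, ANOVA.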

[14] = (§6) In vivo modulation of gamma secretase transgenic Tg2576 mouse overexpressing human APP harboring K595N/M596L Swedish double mutant assessed as reduction in brain amyloid beta40 level at 50 mg/kg, po administered via gavage for 14 consecutive days and measured after 4 hrs post last dose on day 14 by meso scale discovery relative to control; type: functional; set-up: scale not given: the % may be the effect or the level left; conditions: time 14 day; outline: as §3
Mus musculus [15] = assay: In vivo modulation of gamma secretase in po dosed transgenic J20 mouse overexpressing human APP assessed as reduction in plasma amyloid beta40 level administered via gavage for 3 consecutive days and measured after 4 hrs post last dose on day 3 by meso scale discovery; type: functional, organism-based; conditions: dose mg/kg 25-100, time 3.0 day; outline: as §2
[16] = as §6, with “beta38” for “beta40”; type: functional; set-up: scale not given: the % may be the effect or the level left; conditions: time 14 day; outline: as §3
[17] = AUClast in CD-1 mouse at 5 mg/kg, po administered as single dose measured up to 24 hrs; type: ADME, organism-based; set-up: route oral, dose 5 mg/kg, time <=24; conditions: in vivo; outline: as §5
[18] = Drug level in brain of transgenic Tg2576 mouse overexpressing human APP harboring K595N/M596L Swedish double mutant at 50 mg/kg, po administered via gavage for 14 consecutive days and measured after 4 hrs post last dose on day 14 by HPLC-MS/MS analysis; type: ADME, organism-based; conditions: time 14 day, read-out: Ct; outline: as §4
[19] = Ratio of drug level in brain to plasma of transgenic Tg2576 mouse overexpressing human APP harboring K595N/M596L Swedish double mutant at 50 mg/kg, po administered via gavage for 14 consecutive days and measured after 4 hrs post last dose on day 14 by HPLC-MS/MS analysis; type: ADME, organism-based; conditions: 336 h, time 14 day
Outline: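 Female Tg2576 mice, 5–6 months old (n=12/dose), given 50 mg/kg by oral gavage daily for 14 days in 5% NMP/95% PEG300. Sacrificed 4 h after the day-14 dose. Plasma and brain drug levels measured by LC-MS/MS (LLOQ 1 ng/mL plasma, 5 ng/g brain). Ratio = brain/plasma.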

Mus musculus [20] = assay: In vivo modulation of gamma secretase in po dosed transgenic J20 mouse overexpressing human APP assessed as reduction in plasma amyloid beta42 level administered via gavage for 3 consecutive days and measured after 4 hrs post last dose on day 3 by meso scale discovery; type: functional, organism-based; conditions: dose mg/kg 25-100, time 3.0 day; outline: as §2
[21] = as §6, with “plasma” for “brain”, “beta42” for “beta40”; type: functional; set-up: scale not given: the % may be the effect or the level left; conditions: time 14 day; outline: as §3

Chain of Voltage-gated inwardly rectifying potassium channel KCNH2 (Q12809 whole entry): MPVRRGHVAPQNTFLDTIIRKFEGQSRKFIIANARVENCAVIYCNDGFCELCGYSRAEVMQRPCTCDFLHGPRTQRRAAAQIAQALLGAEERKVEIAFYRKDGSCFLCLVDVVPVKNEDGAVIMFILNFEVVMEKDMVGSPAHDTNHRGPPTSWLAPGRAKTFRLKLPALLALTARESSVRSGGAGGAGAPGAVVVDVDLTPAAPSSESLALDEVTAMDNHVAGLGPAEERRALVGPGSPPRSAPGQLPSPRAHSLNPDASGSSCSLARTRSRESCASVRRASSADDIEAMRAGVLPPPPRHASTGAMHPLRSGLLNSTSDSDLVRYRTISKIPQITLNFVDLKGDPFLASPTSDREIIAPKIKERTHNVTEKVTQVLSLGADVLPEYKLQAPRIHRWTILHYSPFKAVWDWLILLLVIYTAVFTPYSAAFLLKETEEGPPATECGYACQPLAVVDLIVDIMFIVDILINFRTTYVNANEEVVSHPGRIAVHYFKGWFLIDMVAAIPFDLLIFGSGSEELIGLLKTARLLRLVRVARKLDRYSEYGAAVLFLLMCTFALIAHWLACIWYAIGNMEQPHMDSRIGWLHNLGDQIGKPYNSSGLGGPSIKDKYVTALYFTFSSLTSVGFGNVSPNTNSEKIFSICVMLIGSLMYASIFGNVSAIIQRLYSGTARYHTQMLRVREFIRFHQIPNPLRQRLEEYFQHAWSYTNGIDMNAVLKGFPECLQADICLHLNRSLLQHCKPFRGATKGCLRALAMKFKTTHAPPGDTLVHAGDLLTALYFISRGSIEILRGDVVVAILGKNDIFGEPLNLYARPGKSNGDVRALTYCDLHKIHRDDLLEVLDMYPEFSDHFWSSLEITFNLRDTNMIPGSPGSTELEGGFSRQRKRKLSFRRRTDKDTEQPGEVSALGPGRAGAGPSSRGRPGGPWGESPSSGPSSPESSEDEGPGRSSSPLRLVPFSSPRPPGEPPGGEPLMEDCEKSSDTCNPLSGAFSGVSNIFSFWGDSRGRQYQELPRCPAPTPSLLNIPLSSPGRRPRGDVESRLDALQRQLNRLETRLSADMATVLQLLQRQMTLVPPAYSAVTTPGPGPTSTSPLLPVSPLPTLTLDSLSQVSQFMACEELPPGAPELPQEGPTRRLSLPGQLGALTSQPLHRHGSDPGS
Chain of Cytochrome P450 3A4 (P08684 whole entry): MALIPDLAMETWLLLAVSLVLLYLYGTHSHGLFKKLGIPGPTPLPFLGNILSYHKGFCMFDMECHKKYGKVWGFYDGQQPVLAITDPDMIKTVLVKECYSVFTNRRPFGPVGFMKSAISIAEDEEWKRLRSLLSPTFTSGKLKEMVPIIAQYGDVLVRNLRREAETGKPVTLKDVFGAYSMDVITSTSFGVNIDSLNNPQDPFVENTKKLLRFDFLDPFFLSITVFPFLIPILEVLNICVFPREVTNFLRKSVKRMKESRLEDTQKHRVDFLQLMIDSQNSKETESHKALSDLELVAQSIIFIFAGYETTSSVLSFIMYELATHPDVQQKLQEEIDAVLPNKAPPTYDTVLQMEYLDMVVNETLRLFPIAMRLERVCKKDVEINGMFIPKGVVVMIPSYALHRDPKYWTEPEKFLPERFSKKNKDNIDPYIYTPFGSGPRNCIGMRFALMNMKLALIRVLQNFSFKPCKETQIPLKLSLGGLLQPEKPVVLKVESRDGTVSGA

COc1nc(-c2csc(Nc3c4c(nn3CCF)CCCC4)n2)ccc1-n1cnc(C)c1 showed an EC50 (Gamma-secretase [1]) of 187 nM, a Stabilty [2] of 100% and a BPR [3] of 0.81. The IC50 [4] was 11400 nM, the IC50 (Gamma-secretase [5]) was 100 nM and the IC50 (Cytochrome P450 3A4) was 1000 nM. It also gave a Ratio [6] of 1.9, an Activity [7] of 18% and an IC50 (Gamma-secretase [8]) of 14 nM.

In the case of CCn1nc2c(c1Nc1nc(-c3ccc(-n4cnc(C)c4)c(OC)n3)cs1)CCC2, the Activity [9] is reported as 24%, the concentration at 336 h [10] is reported as 1130 ng/mL and the EC50 (Gamma-secretase [1]) is reported as 202 nM. The AUClast [11] was 376 ng·h/mL, the Activity [12] was 111% and the BPR [3] was 0.37. The Activity [13] was 23%, the Activity [14] was 1% and the Activity (Mus musculus [15]) was “Dose-dependent effect”. It also gave an Activity [16] of 0%, an AUClast [17] of 1205 ng·h/mL and an IC50 (Gamma-secretase [5]) of 209 nM. For the same compound, the concentration at 336 h [18] was 425 ng/g, the BPR [19] was 0.374 and the Activity [7] was 29%. For the same compound, the Activity (Mus musculus [20]) was “Dose-dependent effect”, the IC50 (Gamma-secretase [8]) was 19 nM and the Activity [21] was 52%.
